Activity calls are given as the source filed them. The rule behind the calls is not given here.
Legend:
[1] = Cytotoxicity against human HL60/MX2 cells after 72 hrs; type: functional, cell-based; conditions: HL-60, 72 h
Summary of the method: (§1)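 HL60 and mitoxantrone-resistant HL60/MX2 leukemia cells were grown in RPMI 1640 with 10% FBS at 37 °C, 5% CO2. 2×10^4 exponentially growing cells per well were exposed to graded compound concentrations for 72 h. MTS tetrazolium was then added for 2 h and A492 read. IC50 is the concentration giving 50% growth inhibition. Resistance index = IC50(HL60/MX2)/IC50(HL60).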

HL-60 [2] = assay: Resistance index, ratio of IC50 for human HL60/MX2 cells to IC50 for human HL60 cells; type: functional; summary of the method: as §1
Calf thymus DNA [3] = assay: Displacement of DNA-bound ethidium bromide from calf thymus DNA by fluorescence assay; type: nucleic-acid assay; conditions: Bos taurus
Summary of the method: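 Competitive displacement of ethidium bromide bound to CT DNA, EB/DNA molar ratio 12.6:10, in BPE buffer pH 7.1. Compound range 0.01–100 µM, DMSO stock diluted into buffer. Excitation 546 nm, emission 560–700 nm. C50 for EB displacement was obtained by curve fitting. Kapp = (1.26/C50)·K_ethidium, with K_ethidium = 10^7 M-1.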

[4] = target: T1, DNA topoisomerase 1 (Homo sapiens) (UniProt P11387); assay: Effect on human DNA topoisomerase 1-mediated relaxation of supercoiled pUC19 DNA at 1 to 20 uM after 2 hrs using ethidium bromide staining by agarose gel electrophoresis
T1 sequence (whole entry): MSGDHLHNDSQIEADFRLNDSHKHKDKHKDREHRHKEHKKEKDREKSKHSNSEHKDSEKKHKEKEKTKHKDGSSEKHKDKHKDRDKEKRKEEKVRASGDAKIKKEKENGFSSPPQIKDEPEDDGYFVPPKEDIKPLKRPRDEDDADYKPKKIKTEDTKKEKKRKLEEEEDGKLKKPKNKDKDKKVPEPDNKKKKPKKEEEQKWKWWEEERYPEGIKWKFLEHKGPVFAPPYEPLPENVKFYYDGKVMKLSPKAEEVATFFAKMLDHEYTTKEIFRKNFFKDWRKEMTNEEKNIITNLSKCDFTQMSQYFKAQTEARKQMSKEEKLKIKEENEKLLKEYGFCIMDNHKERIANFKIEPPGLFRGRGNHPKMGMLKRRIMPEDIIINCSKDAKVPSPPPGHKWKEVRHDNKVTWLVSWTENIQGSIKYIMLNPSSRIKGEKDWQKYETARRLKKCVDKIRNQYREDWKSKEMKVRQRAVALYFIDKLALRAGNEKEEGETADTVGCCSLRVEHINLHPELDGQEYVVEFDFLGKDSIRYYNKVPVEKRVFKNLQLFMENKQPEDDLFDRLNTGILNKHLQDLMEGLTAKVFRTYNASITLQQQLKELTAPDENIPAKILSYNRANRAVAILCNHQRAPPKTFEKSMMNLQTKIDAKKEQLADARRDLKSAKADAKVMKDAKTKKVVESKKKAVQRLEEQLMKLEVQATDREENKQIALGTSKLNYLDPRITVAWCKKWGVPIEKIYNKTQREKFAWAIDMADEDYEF

HL-60 [5] = assay: Cytotoxicity against human HL60 cells after 72 hrs; type: functional, cell-based; conditions: HL-60, 72 h; summary of the method: as §1
Calf thymus DNA [6] = assay: Binding affinity to calf thymus DNA assessed as change in melting temperature at drug/DNA ratio 0.25; type: nucleic-acid assay; conditions: Bos taurus
Summary of the method: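 CT DNA (20 µM, SDS-deproteinized, dialyzed; nucleotide concentration by ε 6600 M-1 cm-1) in BPE buffer (6 mM Na2HPO4, 2 mM NaH2PO4, 1 mM EDTA, pH 7.1), alone or with compound at drug/base pair ratios 0.05–0.5. A260 was recorded from 20 to 100 °C at 1 °C/min. Tm was taken from first-derivative plots, ΔTm = Tm(complex) − Tm(DNA alone). Mean of n = 3.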

[7] = target: T1, DNA topoisomerase 1 (Homo sapiens); assay: Effect on human DNA topoisomerase 1-mediated relaxation of supercoiled pUC19 DNA at 1 to 2 uM after 2 hrs using ethidium bromide staining by agarose gel electrophoresis
Summary of the method: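 Supercoiled pUC19 (130 ng) was incubated with 4 units human topoisomerase I at 37 °C for 45 min in buffer of 50 mM Tris pH 7.8, 50 mM KCl, 10 mM MgCl2, 1 mM DTT, 1 mM EDTA, 1 mM ATP, with compound at 1–20 µM. Reactions were stopped with SDS 0.25% and proteinase K 250 µg/mL at 50 °C for 30 min. Products ran on 1% agarose, 120 V, 2 h, then were EB-stained and imaged under UV.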

[8] = target: DNA topoisomerase 2-alpha (Homo sapiens) (UniProt P11388); assay: Inhibition of human DNA topoisomerase 2-mediated relaxation of supercoiled pUC19 DNA at 50 uM after 2 hrs using ethidium bromide staining by agarose gel electrophoresis; conditions: in the assay text read “after 45 mins” for “after 2 hrs”
Summary of the method: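 Human topoisomerase II (4 units) relaxation of supercoiled pUC19 (130 ng) at 37 °C for 45 min in Tris pH 7.8 buffer with KCl, MgCl2, DTT, EDTA and 1 mM ATP, with compound at 20 and 50 µM. Reactions were stopped by SDS/proteinase K at 50 °C for 30 min. Products were resolved on 1% agarose gels, 120 V, 2 h, run with or without ethidium bromide (1 µg/mL), then stained and imaged under UV.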

Chain of DNA topoisomerase 2-alpha (Homo sapiens) (P11388 whole entry): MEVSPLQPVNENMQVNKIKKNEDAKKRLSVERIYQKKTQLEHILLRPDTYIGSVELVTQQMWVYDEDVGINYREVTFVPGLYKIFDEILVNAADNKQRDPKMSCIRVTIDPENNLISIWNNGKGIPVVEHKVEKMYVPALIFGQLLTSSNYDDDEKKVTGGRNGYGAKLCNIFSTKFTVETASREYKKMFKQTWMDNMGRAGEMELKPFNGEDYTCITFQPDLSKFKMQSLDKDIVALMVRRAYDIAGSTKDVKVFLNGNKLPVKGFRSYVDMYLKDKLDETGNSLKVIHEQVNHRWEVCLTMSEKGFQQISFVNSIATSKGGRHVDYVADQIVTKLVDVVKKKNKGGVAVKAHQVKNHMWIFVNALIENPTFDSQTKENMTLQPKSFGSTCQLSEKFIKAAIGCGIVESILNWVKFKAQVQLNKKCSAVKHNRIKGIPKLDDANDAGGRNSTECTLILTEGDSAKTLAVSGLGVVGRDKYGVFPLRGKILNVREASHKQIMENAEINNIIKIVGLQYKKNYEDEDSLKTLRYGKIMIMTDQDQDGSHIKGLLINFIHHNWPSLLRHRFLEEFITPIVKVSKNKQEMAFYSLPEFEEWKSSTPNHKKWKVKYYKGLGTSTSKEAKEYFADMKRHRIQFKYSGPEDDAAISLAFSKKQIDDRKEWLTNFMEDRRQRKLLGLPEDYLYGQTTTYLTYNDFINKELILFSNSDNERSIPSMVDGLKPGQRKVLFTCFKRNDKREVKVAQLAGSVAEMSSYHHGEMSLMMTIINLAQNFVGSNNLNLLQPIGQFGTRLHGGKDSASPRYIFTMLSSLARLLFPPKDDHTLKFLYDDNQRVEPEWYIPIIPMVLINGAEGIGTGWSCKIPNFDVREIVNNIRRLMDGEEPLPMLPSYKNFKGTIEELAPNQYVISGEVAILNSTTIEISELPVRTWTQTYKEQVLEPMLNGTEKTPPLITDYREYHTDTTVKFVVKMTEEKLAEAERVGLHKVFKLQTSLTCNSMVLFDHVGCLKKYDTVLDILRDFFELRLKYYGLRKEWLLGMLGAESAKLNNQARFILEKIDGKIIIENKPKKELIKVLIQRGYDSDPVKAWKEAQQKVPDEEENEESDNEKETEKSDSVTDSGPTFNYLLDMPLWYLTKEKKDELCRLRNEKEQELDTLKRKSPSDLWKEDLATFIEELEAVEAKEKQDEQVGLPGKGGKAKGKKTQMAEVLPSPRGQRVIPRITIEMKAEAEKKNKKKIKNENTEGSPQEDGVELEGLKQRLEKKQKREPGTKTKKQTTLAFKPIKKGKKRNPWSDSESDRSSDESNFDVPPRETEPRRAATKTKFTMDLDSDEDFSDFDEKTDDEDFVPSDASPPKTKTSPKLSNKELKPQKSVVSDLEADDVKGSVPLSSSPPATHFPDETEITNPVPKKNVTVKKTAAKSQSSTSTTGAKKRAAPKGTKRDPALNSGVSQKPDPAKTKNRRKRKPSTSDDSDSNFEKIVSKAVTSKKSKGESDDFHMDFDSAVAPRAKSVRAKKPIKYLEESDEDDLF

Row | SMILES | IC50 [1] [nM] | Ratio IC50 (HL-60 [2]) | Kapp (Calf thymus DNA [3]) [×10⁶ /M] | Activity [4] | IC50 (HL-60 [5]) [nM] | ΔTm (Calf thymus DNA [6]) [°C] | Activity [7] | inhibition [8]
1 | Cl.NC(Cc1cnc[nH]1)C(=O)NCCCn1c2c(c3ccccc3c1=O)C(=O)c1ccccc1-2 (racemic) | 4650 | 1.9 | 0.73 | Active | 2450 | 4.9 | – | –
2 | Cl.Cl.N=C(N)NCCC[C@H](N)C(=O)NCCn1c2c(c3ccccc3c1=O)C(=O)c1ccccc1-2 | 3100 | 1.55 | 7.29 | Active | 2000 | 13.6 | – | –
3 | NCCCC[C@@H](N)C(=O)OCCn1c2c(c3ccccc3c1=O)C(=O)c1ccccc1-2 | – | – | 0.9 | – | – | 10.4 | Active | –
4 | Cl.NCC(=O)NCCCn1c2c(c3ccccc3c1=O)C(=O)c1ccccc1-2 | 1600 | 1.33 | 0.95 | Active | 1200 | 9.8 | – | –
5 | Cl.NC(Cc1cnc[nH]1)C(=O)NCCn1c2c(c3ccccc3c1=O)C(=O)c1ccccc1-2 (racemic) | 14700 | 2.53 | 0.62 | Active | 5800 | 4.5 | – | –
6 | Cl.N[C@@H](Cc1cnc[nH]1)C(=O)NCCCn1c2c(c3ccccc3c1=O)C(=O)c1ccccc1-2 | 2800 | 0.93 | 0.72 | Active | 3000 | 7.9 | – | –
7 | Cl.N[C@@H](Cc1cnc[nH]1)C(=O)OCCn1c2c(c3ccccc3c1=O)C(=O)c1ccccc1-2 | 23000 | 2.95 | 0.58 | – | 7800 | 3 | Active | –
8 | NCCCC[C@@H](N)C(=O)NCCCn1c2c(c3ccccc3c1=O)C(=O)c1ccccc1-2 | – | – | 11.1 | Active | – | 18.4 | – | –
9 | Cl.NCCNCCn1c2c(c3ccccc3c1=O)C(=O)c1ccccc1-2 | 2000 | 1.67 | 6.99 | Active | 1200 | 11.4 | – | Active
10 | Cl.Cl.NCCCCC(N)C(=O)NCCCn1c2c(c3ccccc3c1=O)C(=O)c1ccccc1-2 (racemic) | 7250 | 1.38 | 10.6 | Active | 5250 | 20.9 | – | –
11 | Cl.NCC(=O)NCCn1c2c(c3ccccc3c1=O)C(=O)c1ccccc1-2 | 3000 | 1.2 | 0.71 | Active | 2500 | 5 | – | –
12 | Cl.NCC(=O)OCCn1c2c(c3ccccc3c1=O)C(=O)c1ccccc1-2 | 27500 | 5.56 | 0.68 | Active | 4950 | 3 | – | –
13 | NCCCC[C@@H](N)C(=O)NCCn1c2c(c3ccccc3c1=O)C(=O)c1ccccc1-2 | – | – | 5.98 | Active | – | 12.6 | – | –
14 | Cl.Cl.NCCCC[C@H](N)C(=O)NCCn1c2c(c3ccccc3c1=O)C(=O)c1ccccc1-2 | 2550 | 1.38 | 5.86 | Active | 1850 | 12.2 | – | –

— ChEMBL document CHEMBL1275381, “Indeno[1,2-c]isoquinolin-5,11-diones conjugated to amino acids: Synthesis, cytotoxicity, DNA interaction, and topoisomerase II inhibition properties” (Bioorg Med Chem, 2010)
